According to ChEMBL document CHEMBL1157729, “Structure-activity relationship and mechanism of action studies of manzamine analogues for the control of neuroinflammation and cerebral infections” (J Med Chem, 2010):
In brackets after ≈: the same amount, converted by molar mass. Activity calls are given as the source filed them. No cut-off for these calls is given here.

Key:
Plasmodium falciparum [1] = experiment: Antiplasmodial activity against chloroquine-resistant Plasmodium falciparum W2 after 72 hrs by LDH assay; assay type: functional, organism-based; conditions: Plasmodium falciparum, W2, 72 h; read-out: IC50
[2] = test system: Mycobacterium intracellulare; experiment: Ratio of IC50 for drug to ciprofloxacin against Mycobacterium intracellular ATCC 23068; assay type: functional
[3] = Antineuroinflammatory activity in LPS-stimulated rat neonatal microglia assessed as drug level causing 50% PMA-induced LDH release preincubated 15 mins prior to PMA challenge measured after 70 mins; assay type: functional
Method in brief: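 Neonatal rat microglia (2 × 10^5/well) primed with E. coli LPS 0.3 ng/mL for 17 h at 35.9 °C, washed with HBSS, given compound (0.01–10 μM) or DMSO 15 min, then PMA 1 μM; LDH read spectrophotometrically after 70 min; LDH50 relative to Triton X-100 (0.1%) release; duplicates.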

[4] = (§1) Antineuroinflammatory activity in LPS-stimulated rat neonatal microglia assessed as inhibition of PMA-induced superoxide anion production preincubated 15 mins prior to PMA challenge measured after 70 mins; assay type: functional, cell-based
[5] = test system: Mycobacterium intracellulare; experiment: Antimycobacterial activity against Mycobacterium intracellular ATCC 23068; assay type: functional, organism-based
Method in brief: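 Modified Franzblau method; samples serially diluted in 20% DMSO/saline, tested in duplicate; inoculum set by OD630; fluorescence read at 544ex/590em before and after incubation; ciprofloxacin drug control.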

Cryptococcus neoformans = experiment: Antifungal activity against Cryptococcus neoformans ATCC 90113; assay type: functional, organism-based
Method in brief: (§2)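 Broth microdilution per modified CLSI method; samples serially diluted in 20% DMSO/saline, tested in duplicate; inocula set by OD630 of suspensions in incubation broth; growth read at 630 nm before and after incubation; amphotericin B drug control.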

Vero = experiment: Cytotoxicity against african green monkey Vero cells after 48 hrs by neutral red assay; assay type: cell-based; conditions: chlorocebus sabaeus
Method in brief: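 Vero cells seeded at 25,000/well and grown 24 h, then exposed to serially diluted samples for 48 h. Viable cells measured by neutral red assay, with doxorubicin as positive control. IC50 taken from dose-response curves.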

Candida albicans = experiment: Antifungal activity against Candida albicans ATCC 90028; assay type: functional, organism-based; method in brief: as §2
Plasmodium falciparum [6] = experiment: Antiplasmodial activity against chloroquine-sensitive Plasmodium falciparum D6 after 72 hrs by LDH assay; assay type: functional, organism-based; conditions: Plasmodium falciparum, D6, 72 h; read-out: IC50
[7] = test system: Mycobacterium tuberculosis; experiment: Antimycobacterial activity against Mycobacterium tuberculosis H37Rv; assay type: functional, organism-based
[8] = (§3) Antineuroinflammatory activity in LPS-stimulated rat neonatal microglia assessed as inhibition of PMA-induced TXB2 production preincubated 15 mins prior to PMA challenge measured after 70 mins; assay type: functional, cell-based
Microglia [9] = experiment: as §1; assay type: functional, cell-based
Microglia [10] = experiment: as §3; assay type: functional, cell-based
Plasmodium berghei [11] = experiment: Antiplasmodial activity against Plasmodium berghei NK65 infected in Swiss Webster mice (Mus musculus) assessed as average parasitaemia at 200 mg/kg, perorally administered 1 day after infection measured after 28 days post infection; assay type: functional; conditions: route oral
Method in brief: (§4)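 Male Swiss Webster mice (18-20 g, ≥5/group) inoculated i.p. with 2×10^7 P. berghei NK-65 parasitized RBC, given a single oral dose (100 μl, SSV or dilute HCl vehicle); parasitemia by Giemsa-stained tail blood smears days 5–28; activity as % decrease versus untreated controls on day 5.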

Plasmodium berghei [12] = experiment: Antiplasmodial activity against Plasmodium berghei NK65 infected in Swiss Webster mice (Mus musculus) assessed as average parasitaemia at 200 mg/kg, perorally administered 1 day after infection measured after 14 days post infection; assay type: functional; conditions: route oral
Method in brief: (§5)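 Male Swiss Webster mice (18-20 g), at least 5 per group, were inoculated ip with 2×10^7 P. berghei NK-65-parasitized red cells from a donor mouse and given a single oral dose (100 μl). Stock was made in SSV or 0.1 M HCl and diluted in SSV or 0.01 M HCl. Parasitemia was read from Giemsa-stained tail blood smears from day 5 to day 28. Cure meant no parasitemia through day 28.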

Plasmodium berghei [13] = experiment: Antiplasmodial activity against Plasmodium berghei NK65 infected in Swiss Webster mice (Mus musculus) assessed as inhibition of parasitaemia at 200 mg/kg, perorally administered 1 day after infection measured after 5 days post infection; assay type: functional; design: Activity: scale not given: the % may be the effect or the level left; conditions: route oral; method in brief: as §4
Plasmodium berghei [14] = experiment: Antiplasmodial activity against Plasmodium berghei NK65 infected in Swiss Webster mice (Mus musculus) assessed as average parasitaemia at 200 mg/kg, perorally administered 1 day after infection measured after 21 days post infection; assay type: functional; conditions: route oral; method in brief: as §5
Plasmodium berghei [15] = experiment: Antiplasmodial activity against Plasmodium berghei NK65 infected in Swiss Webster mice (Mus musculus) assessed as parasitaemia cure at 200 mg/kg, perorally administered 1 day after infection measured after 28 days post infection; assay type: functional; conditions: route oral; method in brief: as §5
Plasmodium berghei [16] = experiment: Antiplasmodial activity against Plasmodium berghei NK65 infected in Swiss Webster mice (Mus musculus) assessed as average parasitaemia at 200 mg/kg, perorally administered 1 day after infection measured after 5 days post infection; assay type: functional; conditions: route oral; method in brief: as §5
MDCK = experiment: Apparent permeability across apical to basolateral side of MDCK cells expressing MDR; assay type: ADME, cell-based, Canis lupus familiaris; conditions: dog
Method in brief: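 MDR-MDCK cells (passage 12-40) seeded at 75,000 cells/cm2 and grown 8 days on Transwell inserts to a monolayer. Bidirectional transport over 2 h in HBSS pH 7.4 with test substance at 50 μM and caffeine (5 μM) as standard. Donor and receiver samples quantified by LC-MS. Cumulative amount transported plotted against time to derive apparent permeability.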

Plasmodium berghei [17] = experiment: Antiplasmodial activity against Plasmodium berghei NK65 infected in Swiss Webster mice (Mus musculus) assessed as average parasitaemia at 200 mg/kg, perorally administered 1 day after infection measured after 10 days post infection; assay type: functional; conditions: route oral; method in brief: as §4
Plasmodium yoelii = experiment: Antiplasmodial activity against Plasmodium yoelii infected in perorally dosed mice (Mus musculus); assay type: functional; conditions: po

Row | Compound | IC50 (Plasmodium falciparum [1]) [µg/mL] | Activity [3] [µM] | IC50 [4] [µM] | IC50 [5] [µg/mL] | IC50 (Cryptococcus neoformans) [µg/mL] | IC50 (Vero) [µg/mL] | IC50 (Candida albicans) [µg/mL] | IC50 (Plasmodium falciparum [6]) [µg/mL] | MIC [7] [µg/mL] | IC50 [8] [µM] | also measured
1 | COC(=O)c1cc2c([nH]c3ccccc32)c(C2=C[C@@]3(O)CC/C=C\CCCCN4CC[C@@H]2[C@]2(C[C@@H]5/C=C\CCCCN5[C@H]23)C4)n1 | 0.015 (≈ 0.0247 µM) | >10 | 0.03 | < 0.02 | 2 (≈ 3.3 µM) | 0.2 (≈ 0.33 µM) | 20 (≈ 33 µM) | 0.011 (≈ 0.0181 µM) | > 64 | 0.11 | Ratio IC50 [2]: 5
2 | COC(=O)C1Cc2c([nH]c3ccccc23)C(C2=C[C@@]3(O)CC/C=C\CCCCN4CC[C@@H]2[C@]2(C[C@@H]5/C=C\CCCCN5[C@H]23)C4)N1 (stereo partly drawn) | 0.17 (≈ 0.278 µM) | 5 | 8.6 | 0.06 (≈ 0.0982 µM) | 3.5 (≈ 5.73 µM) | 1 (≈ 1.64 µM) | > 20 | 0.1 (≈ 0.164 µM) | > 64 | 4.9 | Ratio IC50 [2]: 5
3 | CCCCn1c2ccccc2c2ccnc(C3=C[C@@]4(O)CC/C=C\CCCCN5CC[C@@H]3[C@]3(C[C@@H]6/C=C\CCCCN6[C@H]34)C5)c21 [9-N-BUTYLMANZAMINE A] | 1.3 (≈ 2.15 µM) | >10 | 0.12 | > 20 | > 20 | 2 (≈ 3.31 µM) | > 20 | 0.33 (≈ 0.546 µM) | 128 (≈ 212 µM) | 0.4 | 
4 | CCn1c2ccccc2c2ccnc(C3=C[C@@]4(O)CC/C=C\CCCCN5CC[C@@H]3[C@]3(C[C@@H]6/C=C\CCCCN6[C@H]34)C5)c21 [9-N-ETHYLMANZAMINE A] | 0.47 (≈ 0.815 µM) | >10 | 9.7 | 0.5 (≈ 0.867 µM) | 10 (≈ 17.3 µM) | 1.5 (≈ 2.6 µM) | 20 (≈ 34.7 µM) | 0.14 (≈ 0.243 µM) | > 128 | > 10 | 
5 | CC(C)(C)Cn1c2ccccc2c2ccnc(C3=C[C@@]4(O)CC/C=C\CCCCN5CC[C@@H]3[C@]3(C[C@@H]6/C=C\CCCCN6[C@H]34)C5)c21 [9-N-NEOPENTYLMANZAMINE A] | 2.8 (≈ 4.52 µM) | >10 | 0.07 | 0.5 (≈ 0.808 µM) | 4 (≈ 6.46 µM) | 0.7 (≈ 1.13 µM) | 7 (≈ 11.3 µM) | 2.4 (≈ 3.88 µM) | 4 (≈ 6.46 µM) | 0.07 | 
6 | CCCn1c2ccccc2c2ccnc(C3=C[C@@]4(O)CC/C=C\CCCCN5CC[C@@H]3[C@]3(C[C@@H]6/C=C\CCCCN6[C@H]34)C5)c21 [9-N-PROPYLMANZAMINE A] | 0.74 (≈ 1.25 µM) | >10 | 3 | 2 (≈ 3.38 µM) | > 20 | 3.7 (≈ 6.26 µM) | > 20 | 0.69 (≈ 1.17 µM) | 37 (≈ 62.6 µM) | > 10 | 
7 | Oc1cccc2c1[nH]c1c(C3=C[C@@]4(O)CCCCCCCCN5CC[C@@H]3[C@]3(C[C@@H]6CCCCCCN6[C@H]34)C5)nccc12 [15,16,32,33-TETRAHYDRO-8-HYDROXYMANZAMINE A] | 0.62 (≈ 1.09 µM) | >10 | > 10 | 0.1 (≈ 0.176 µM) | 1.5 (≈ 2.64 µM) |  | 6 (≈ 10.5 µM) | 0.09 (≈ 0.158 µM) | 24 (≈ 42.2 µM) | 1.97 | Activity (Microglia [9]): inactive; Activity (Microglia [10]): inactive
8 | CCN(CC)CCCC(C)Nc1ccnc2cc(Cl)ccc12 (stereo not drawn) [CHLOROQUINE] |  |  |  |  |  |  |  |  |  |  | Activity (Plasmodium berghei [11]): 8%; Activity (Plasmodium berghei [12]): 0.2%; Activity (Plasmodium berghei [13]): 100%; Activity (Plasmodium berghei [14]): 4%; Activity (Plasmodium berghei [15]): 80%; Activity (Plasmodium berghei [16]): 0%
9 | Cl.O[C@]12C=C(c3nccc4c3[nH]c3ccccc34)[C@@H]3CCN(CCCC/C=C\CC1)C[C@@]31C[C@@H]3/C=C\CCCCN3[C@H]12 [MANZAMINE A HCL] |  |  |  |  |  |  |  |  |  |  | Papp (MDCK): 1.9 ×10⁻⁶ cm/s
10 | C=C[C@H]1CN2CC[C@H]1C[C@H]2[C@H](O)c1ccnc2ccc(OC)cc12 [QUININE] |  |  |  |  |  |  |  |  |  |  | Activity (Plasmodium berghei [17]): 14%; Activity (Plasmodium berghei [12]): 32%; Activity (Plasmodium berghei [13]): 26%; Activity (Plasmodium berghei [14]): 45%; Activity (Plasmodium berghei [15]): 0%; Activity (Plasmodium berghei [16]): 7.3%
11 | C[C@H]1[C@H](OC(=O)CCC(=O)[O-])O[C@@H]2O[C@@]3(C)CC[C@H]4[C@H](C)CC[C@@H]1[C@@]24OO3.[Na+] [SODIUM ARESUNATE] |  |  |  |  |  |  |  |  |  |  | ED50 (Plasmodium yoelii): 4.1 mg/kg; ED90 (Plasmodium yoelii): 17 mg/kg
12 | O[C@]12C=C(c3nccc4c3[nH]c3ccccc34)[C@@H]3CCN(CCCCCCCC1)C[C@@]31C[C@@H]3CCCCCCN3[C@H]12 [TETRAHYDROMANZAMINE A] | 1.5 (≈ 2.71 µM) | >10 | > 10 | 0.45 (≈ 0.814 µM) | 0.9 (≈ 1.63 µM) |  | 7.5 (≈ 13.6 µM) |  | 50 (≈ 90.4 µM) | > 10 | Activity (Microglia [9]): inactive; Activity (Microglia [10]): inactive
